From ChEMBL document CHEMBL5505959, “Identification of 4-amino-2-Pyridones as new potent PCSK9 inhibitors: From phenotypic hit discovery to in vivo tolerability” (Eur J Med Chem, 2024)
Activity calls are given as the source filed them. The rule behind the calls is not given here.

Tests used:
[1] = Toxicity in C57BL/6 mouse assessed as effect on urination at 40 mg/kg, sc measured after 7 days; assay type: organism-based; conditions: in vivo, 168 h, time 7 day
Method in brief: (§1)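 Male C57BL/6J mice, three months old, 26–30 g (n = 5–6/group), received daily sc injections of 40 mg/kg in Transcutol, 50 µl, for seven days. Controls were vehicle and SBC-115076 4 mg/kg. Readouts were daily body weight, open-field locomotion and modified SHIRPA, and gross organ inspection. Liver H&E cryosections were scored by two operators; plasma cholesterol by colorimetric assay, PCSK9 by ELISA.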

[2] = Downregulation of PCSK9 mRNA level in human HepG2 cells at 5 uM by qRT-PCR analysis relative to control; assay type: functional
Method in brief: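 Total RNA was taken from treated HepG2 cells for RT-qPCR of PCSK9, FAS and HMG-CoA reductase. Cycling was 50 °C 10 min, 95 °C 2 min, then 40 cycles of 95 °C 5 s and 60 °C 10 s. Relative quantification used ΔΔCt against 18S, corrected for primer efficiency. Mean ± SD of three independent experiments.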

[3] = Toxicity in C57BL/6 mouse assessed as spontaneous locomotor activity at 40 mg/kg, sc measured after 7 days; assay type: organism-based; conditions: in vivo, 168 h, time 7 day
Method in brief: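 Open-field test in male C57BL/6J mice: 10 min free exploration of a 50 × 50 × 40 cm wooden chamber, with distance and speed tracked automatically. Basal sessions were run before dosing, then testing continued across daily 50 µl subcutaneous injections (40 mg/kg, Transcutol vehicle). Distance, mean speed and % time in corners and arena were recorded as part of a modified SHIRPA screen.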

[4] = Toxicity in C57BL/6 mouse assessed as effect on gut at 40 mg/kg, sc measured after 7 days by macroscopic analysis; conditions: in vivo, 168 h
[5] = Toxicity in C57BL/6 mouse assessed as effect on plasma total cholesterol level at 40 mg/kg, sc measured after 7 days by biochemical assay; conditions: in vivo, 168 h
[6] = Toxicity in C57BL/6 mouse assessed as effect on liver at 40 mg/kg, sc measured after 7 days by H and E staining based analysis; assay type: organism-based; conditions: in vivo, 168 h, time 7 day; method in brief: as §1
HepG2 [7] = assay: Downregulation of proPCSK9 level in human HepG2 cells by Western blot analysis; assay type: functional, cell-based
Method in brief: (§2)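 HepG2 cells were treated overnight or for 24 h, alone or with simvastatin 40 μM. Lysates (1 % NP-40, 150 mM NaCl, 50 mM Tris-HCl pH 7.5) were loaded at 25 µg protein on 4–20 % SDS-PAGE. Blots were probed for proPCSK9, mature PCSK9 and LDLR, and densitometry was normalized to β-actin or GAPDH. Mean ± SD of three independent experiments.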

[8] = Toxicity in C57BL/6 mouse assessed as effect on spleen at 40 mg/kg, sc measured after 7 days by H and E staining based analysis; assay type: organism-based; conditions: in vivo, 168 h, time 7 day
[9] = Toxicity in C57BL/6 mouse assessed as abnormal secretion at 40 mg/kg, sc measured after 7 days; assay type: organism-based; conditions: in vivo, 168 h, time 7 day; method in brief: as §1
[10] = Toxicity in C57BL/6 mouse assessed as tremor at 40 mg/kg, sc measured after 7 days; assay type: organism-based; conditions: in vivo, 168 h, time 7 day
Method in brief: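 General health of subcutaneously dosed C57BL/6J mice (40 mg/kg daily, Transcutol, seven days) was tracked with a modified SHIRPA screen covering phenotype, sensory and neuropsychiatric functions. Body weight was recorded daily as % change from the day −3 to −1 baseline.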

[11] = Toxicity in C57BL/6 mouse assessed as cellular necrosis at 40 mg/kg, sc measured after 7 days by histopathological analysis; assay type: organism-based; conditions: in vivo, 168 h, time 7 day; method in brief: as §1
HepG2 [12] = assay: Downregulation of mature PCSK9 level in human HepG2 cells by Western blot analysis; assay type: functional, cell-based; method in brief: as §2
HepG2 [13] = assay: Inhibition of simvastatin induced PCSK9 level in human HepG2 cells at 2.5 to 5 uM by Western blot analysis; assay type: functional, cell-based; conditions: dose 2.5-5 µM; method in brief: as §2
HepG2 [14] = assay: Upregulation of LDLR/PCSK9 in human HepG2 cells at 2.5 to 5 uM in presence of simvastatin by Western blot analysis; assay type: functional, cell-based; conditions: dose 2.5-5 µM
Method in brief: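 HepG2 cells grown in MEM with 10 % FBS. Incubated overnight with test compound with or without simvastatin 40 μM (simvastatin dissolved in 0.1 M NaOH, pH 7.4). Lysates in 1 % NP-40 buffer; 25 µg protein run on 4–20 % SDS-PAGE. Immunoblotted for PCSK9 and LDLR, normalized to GAPDH by densitometry. Mean ± SD of three experiments, one-way ANOVA.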

[15] = Toxicity in C57BL/6 mouse assessed as abnormal arrangements of hepatocyte at 40 mg/kg, sc measured after 7 days by histopathological analysis; assay type: organism-based; conditions: hepatocytes, 168 h, time 7 day; method in brief: as §1
[16] = Toxicity in C57BL/6 mouse assessed as reduction in ALT plasma level at 40 mg/kg, sc measured after 7 days by ELISA method; assay type: organism-based; conditions: in vivo, 168 h, time 7 day
Method in brief: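 Male C57BL/6J mice, 3 months old, dosed subcutaneously at 40 mg/kg daily for seven days in Transcutol. Killed under isoflurane 6 h after the final dose. Retro-orbital blood taken into EDTA and spun at 3000 rpm, 4 °C, 10 min. Plasma ALT measured by ELISA kit. Mean ± SEM, n = 5–6 per group.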

[17] = Toxicity in C57BL/6 mouse assessed as drug tolerance at 40 mg/kg, sc measured after 7 days; assay type: organism-based; conditions: in vivo, 168 h, time 7 day; method in brief: as §1
HepG2 [18] = assay: Induction of LDLR expression in human HepG2 cells by Western blot analysis; assay type: functional, cell-based; method in brief: as §2
HepG2 [19] = assay: Cytotoxicity against human HepG2 cells assessed as reduction in cell viability at 5 uM measured after 24 hrs by SRB assay relative to control; assay type: functional
Method in brief: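 HepG2 seeded 8000 cells/well in complete MEM; next day medium replaced with 0.4 % FBS medium containing compound or DMSO control. Viability was read by sulforhodamine B assay after 24 h, with absorbance at 570 nm. Dose-response series used 6.25, 12.5, 25, 50 or 100 μM; newer analogues were tested at a fixed 5 μM. Data are mean ± SD of three independent experiments.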

[20] = Toxicity in C57BL/6 mouse assessed as effect on kidney at 40 mg/kg, sc measured after 7 days by H and E staining based analysis; assay type: organism-based; conditions: in vivo, 168 h, time 7 day
[21] = Toxicity in C57BL/6 mouse assessed as changes in fur sheen at 40 mg/kg, sc measured after 7 days; assay type: organism-based; conditions: in vivo, 168 h, time 7 day; method in brief: as §1
[22] = Toxicity in C57BL/6 mouse assessed as inflammatory cells infiltration at 40 mg/kg, sc measured after 7 days by histopathological analysis; assay type: organism-based; conditions: in vivo, 168 h, time 7 day
Method in brief: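 Male C57BL/6J mice, 3 months old, 26–30 g, given 40 mg/kg subcutaneously in 100 % Transcutol (vehicle group) for seven days. Killed 6 h after the last injection. Liver fixed in 4 % PFA, cryoprotected in 20 % sucrose and cut into 7 µm cryosections. Sections stained with hematoxylin/eosin and scored by two operators for hepatocyte arrangement, inflammatory infiltration and necrosis.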

HepG2 [23] = assay: Downregulation of PCSK9 protein level in human HepG2 cells at 2.5 uM by Western blot analysis; assay type: functional, cell-based; method in brief: as §2
[24] = Toxicity in C57BL/6 mouse assessed as effect on brain at 40 mg/kg, sc measured after 7 days by H and E staining based analysis; assay type: organism-based; conditions: in vivo, 168 h, time 7 day
[25] = Inhibition of PCSK9 expression in human HepG2 cells at 5 to 10 uM by ELISA method relative to control; assay type: functional; conditions: dose 5-10 µM
Method in brief: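 Secreted PCSK9 was measured in HepG2 conditioned media with a human PCSK9 DuoSet sandwich ELISA. Media were centrifuged at 15000 rpm for 10 min and diluted before reading absorbance at 450 nm. Values were normalized to HepG2 total protein content. Mean ± SD of three independent experiments.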

[26] = Toxicity in C57BL/6 mouse assessed as defecations at 40 mg/kg, sc measured after 7 days; assay type: organism-based; conditions: in vivo, 168 h, time 7 day; method in brief: as §1
[27] = Toxicity in C57BL/6 mouse assessed as effect on body weight at 40 mg/kg, sc measured after 7 days; assay type: organism-based; conditions: in vivo, 168 h, time 7 day; method in brief: as §1

In the case of `Cc1cc(NCc2ccc(C(F)(F)F)cc2)cc(=O)n1Cc1ccc(C(F)(F)F)cc1`, the Activity [1] is reported as “Non-Toxic”, the Activity [2] is reported as 100% and the Activity [3] is reported as “Non-Toxic”. The Activity [4] was “Non-Toxic”, the Activity [5] was “Non-Toxic” and the Activity [6] was “Non-Toxic”. The Activity (HepG2 [7]) was “Active”, the Activity [8] was “Non-Toxic” and the Activity [9] was “Non-Toxic”. For the same compound, the Activity [10] was “Non-Toxic”, the Activity [11] was “Non-Toxic” and the Activity (HepG2 [12]) was “Active”. The inhibition (HepG2 [13]) was “Active”, the Activity (HepG2 [14]) was “Active” and the Activity [15] was “Non-Toxic”. The Activity [16] was “Non-Toxic”, the Activity [17] was “Non-Toxic” and the Activity (HepG2 [18]) was “Active”. The Activity (HepG2 [19]) was over 95%, the Activity [20] was “Non-Toxic” and the Activity [21] was “Non-Toxic”. The Activity [22] was “Non-Toxic”, the Activity (HepG2 [23]) was “Active” and the Activity [24] was “Non-Toxic”. For the same compound, the “inhibition (INH)” value [25] was 100%, the Activity [26] was “Non-Toxic” and the Activity [27] was “Non-Toxic”.
